Data as given in publication PMC2810401 (Biochemistry, 2010).
Converted amounts (≈) assume the structure as drawn. “And” between values parts separate entries of the source, which are not always exact repeats. Equal values may be shown once. Read-outs that look alike come from different tables or passages of the source.

Legend:
ADC β-lactamase [1] = target: T1, ADC β-lactamase (Acinetobacter baumannii, UniProt Q6DRA1); settings: obtained previously by same methodology; cited from earlier work
ADC β-lactamase [2] = target: T1, ADC β-lactamase; experiment: Ki in direct competition assays with ADC; type: biochemical
ADC β-lactamase [3] = target: T1, ADC β-lactamase; experiment: ESI-MS of intact ADC incubated with inhibitors; settings: 14 μM ADC, 15 min, inhibitor: enzyme 20:1; error ± 3 amu
In short: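 ADC-7 was expressed in E. coli BL21(DE3) from pET24a(+) with 0.2 mM IPTG at 37 °C for 4 hr. It was purified by preparative isoelectric focusing and gel-filtration FPLC. Incubations were run with and without test compound, then quenched with 0.1% TFA, desalted on C18 and kept on ice. Samples were diluted to 10 μM in 50% acetonitrile/0.1% TFA, nanospray-infused at 0.5 μl/min for 2 min on a Q-TOF, and spectra were deconvoluted.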

E. coli DH10B blaADC = settings: E. coli DH10B harboring blaADC; previous data; cited from earlier work

Compound	Ki (ADC β-lactamase [1]) [µM]	Ki (ADC β-lactamase [2]) [µM]	Species observed in deconvoluted spectra (ADC β-lactamase [3])	Δ difference from β-lactamase molecular weight (ADC β-lactamase [3])	MIC (E. coli DH10B blaADC) [mg/L]
O=C(O)[C@H]1/C(=C/CO)O[C@@H]2CC(=O)N21 [Clavulanate]	4280	–	–	–	–
C[C@@H](O)[C@H]1C(=O)N2C(C(=O)O)=C(S[C@@H]3CN[C@H](CNS(N)(=O)=O)C3)[C@H](C)[C@H]12 [Doripenem]	–	12.2 ± 0.4	41,058 amu and 41,015 amu	420 amu and 377 amu	–
C[C@@H](O)[C@H]1C(=O)N2C(C(=O)O)=C(S[C@@H]3CN[C@H](C(=O)Nc4cccc(C(=O)O)c4)C3)[C@H](C)[C@H]12 [Ertapenem]	–	5.8 ± 0.2	41,069 amu and 41,112 amu	431 amu and 474 amu	0.06 (≈ 0.126 µM)
C[C@@H](O)[C@H]1C(=O)N2C(C(=O)O)=C(SCCN=CN)C[C@H]12 [Imipenem]	–	1.3 ± 0.1	40,936 amu and 40,893 amu	298 amu and 255 amu	–
C[C@@H](O)[C@H]1C(=O)N2C(C(=O)O)=C(S[C@@H]3CN[C@H](C(=O)N(C)C)C3)[C@H](C)[C@H]12 [Meropenem]	–	19 ± 2	41,021 amu and 40,979 amu	383 amu and 341 amu	0.06 (≈ 0.156 µM)
CC1(C)[C@H](C(=O)O)N2C(=O)C[C@H]2S1(=O)=O [Sulbactam]	109 ± 3	–	–	–	–
C[C@]1(Cn2ccnn2)[C@H](C(=O)O)N2C(=O)C[C@H]2S1(=O)=O [Tazobactam]	91 ± 21	–	–	–	–
